Assay results gathered from unrelated publications.
Lines come from different studies, so protocols differ.
Matrix: plasma

O=C(/C=C/c1cccc(S(=O)(=O)Nc2ccccc2)c1)NO — AUC(0-t) (human; intravenous; 1900 mg/m²; patients): 72100 ng·h/mL
CNCC[C@H](Oc1cccc2ccccc12)c1cccs1 — AUC(0-t) (female human; oral; 30 mg; multiple doses, once daily): 135 ng·h/mL
C[C@@H](c1ccc2nccn2c1)n1nnc2ncc(-c3cnn(C)c3)nc21 — AUC(0-t) (human; oral; 200 mg): 3980 ng·h/mL
COCCOc1cnc2ccn([C@H](C)c3nnc4c(F)cc(-c5cnn(C)c5)cn34)c(=O)c2c1 — AUC(0-t) (human; oral; 150 mg; multiple doses, once daily, patients): 31900 ng·h/mL
COc1cc2c(cc1OC)CN(CCc1ccc(NC(=O)c3cc(OC)c(OC)cc3NC(=O)c3cnc4ccccc4c3)cc1)CC2 — AUC(0-t) (human; intravenous; 1 mg/kg; patients): 5.4 µM·h
C[C@@]1(c2cc(NC(=O)c3ccc(C#N)cn3)ccc2F)C=CSC(N)=N1 — AUC(0-t) (human; oral; 10 mg; single dose): 1000 ng·h/mL
FC(F)(F)c1ccc(CNc2ccc(Cc3c[nH]c4ncc(Cl)cc34)cn2)cn1 — AUC(0-t) (human; oral; 1600 mg; multiple doses, patients): 28700 ng·h/mL
C[C@@H](Oc1ccc(S(C)(=O)=O)cc1C(=O)N1C[C@@H]2C[C@]2(c2cc(C(F)(F)F)on2)C1)C(F)(F)F — AUC(0-t) (human; oral; 25 mg): 12 µM·h
CO[C@H]1CC[C@H](N2C(=O)CNc3ncc(-c4ccc(C(C)(C)O)nc4)nc32)CC1 — AUC(0-t) (human; oral; 7.5 mg; multiple doses, patients): 299 ng·h/mL
CC(C)n1cc(C#N)c2cc(-n3cc(C(=O)O)cn3)ccc21 — AUC(0-t) (male human; oral; 600 mg; single dose, fasted, healthy volunteers): 98800 ng·h/mL
CC(C)(O)c1ccccc1-c1ccc2[nH]c(/C=C/c3ccc(C(F)(F)F)cc3)nc2c1 — AUC(0-t) (male human; oral; 120 mg; single dose, fasted, healthy volunteers): 13100 ng·h/mL
COc1ccc([C@@H]2CN(C(=O)[C@@H](O)CO)C[C@@]2(C)[C@@H](C)O)cc1OC1CN(c2ccc(C)cn2)C1 — AUC(0-t) (human; oral; 0.1 mg; single dose, healthy volunteers): 52.7 ng·h/mL
CCO[C@H]1CCN(Cc2c(OC)cc(C)c3[nH]ccc23)[C@H](c2ccc(C(=O)O)cc2)C1 — AUC(0-t) (human; oral; 100 mg; multiple doses, twice daily, patients): 11900 ng·h/mL
Cc1nc(NC(=O)N2CCC[C@H]2C(N)=O)sc1-c1ccnc(C(C)(C)C(F)(F)F)c1 — AUC(0-t) (human; oral; 270 mg; patients): 25300 ng·h/mL
C[C@@H](Nc1cc(F)cc(F)c1)c1cc(C(=O)N(C)C)cc2c(=O)cc(N3CCOCC3)oc12 — AUC(0-t) (human; oral; 360 mg; single dose, patients): 8350 ng·h/mL
Oc1cc(O)c2c(c1)O[C@@H](c1ccc(O)c(O)c1)[C@@H](O)C2 — AUC(0-t) (human; oral; 30 mg; single dose): 6.9 ng·h/mL
CCOc1cc([C@@H](CS(C)(=O)=O)N2C(=O)c3cccc(NC(C)=O)c3C2=O)ccc1OC — AUC(0-t) (human; oral; 30 mg; single dose, healthy volunteers): 2190 ng·h/mL
C#Cc1cccc(Nc2ncnc3cc(OCCOC)c(OCCOC)cc23)c1 — AUC(0-t) (human; oral; 50 mg; multiple doses, once daily, patients): 24.9 µM·h
Nc1cc(C(F)(F)F)c(-c2cc(N3CCOCC3)nc(N3CCOCC3)n2)cn1 — AUC(0-t) (human; oral; 50 mg/day; patients): 3830 ng·h/mL
CO[C@@H]1[C@H](OC(=O)N2CC(CCN3CCOCC3)C2)CC[C@]2(CO2)[C@H]1[C@@]1(C)O[C@@H]1CC=C(C)C — AUC(0-t) (human; subcutaneous; 1.2 mg; single dose, healthy volunteers): 5.45 ng·h/mL
CCOc1ccc(Cc2cc([C@@H]3S[C@H](CO)[C@@H](O)[C@H](O)[C@H]3O)c(OC)cc2C)cc1 — AUC(0-t) (male human; oral; 5 mg; single dose, fasted, healthy volunteers): 1650 ng·h/mL
CCNCCCNC/C=C\CNCCCNCC — AUC(0-t) (human; intravenous; 100 mg; patients, infusion): 304 ng·h/mL
NS(=O)(=O)c1ccc(NC(=O)Nc2ccc(F)cc2)cc1 — AUC(0-t) (human; oral; 1000 mg; multiple doses, once daily): 70700 ng·h/mL
COC(=O)N[C@@H](C)CNc1nccc(-c2cn(C(C)C)nc2-c2cc(Cl)cc(NS(C)(=O)=O)c2F)n1 — AUC(0-t) (human; oral; 50 mg; single dose): 1900 ng·h/mL
C=CC(=O)N1CCC(Oc2cc3c(Nc4ccc(Cl)c(Cl)c4F)ncnc3cc2OC)CC1 — AUC(0-t) (human; oral; 16 mg; single dose, fed): 474 ng·h/mL
COc1cc(N2CCC(N3CCN(C)CC3)CC2)ccc1Nc1ncnc(Nc2ccccc2S(=O)(=O)C(C)C)n1 — AUC(0-t) (human; oral; 325 mg; multiple doses, patients): 23100 ng·h/mL
CNC(=O)c1ccccc1Sc1ccc2c(/C=C/c3ccccn3)n[nH]c2c1 — AUC(0-t) (human; oral; 5 mg; single dose, fasted, healthy volunteers): 194 ng·h/mL
CC[C@H](C)C(=O)O[C@H]1C[C@H](O)C=C2C=C[C@H](C)[C@H](CC[C@@H](O)C[C@@H](O)CC(=O)O)[C@H]21 — AUC(0-t) (human; oral; 20 mg): 46.7 ng·h/mL
C[C@@H](Oc1ccc(S(C)(=O)=O)cc1C(=O)N1C[C@@H]2C[C@]2(c2cc(C(F)(F)F)on2)C1)C(F)(F)F — AUC(0-t) (human; oral; 25 mg; fed, tablet): 11 µM·h
CCCCC1=NC2(CCCC2)C(=O)N1Cc1ccc(-c2ccccc2S(=O)(=O)Nc2noc(C)c2C)c(COCC)c1 — AUC(0-t) (human; oral; 800 mg; single dose, fed, healthy volunteers, tablet): 169000 ng·h/mL
OC[C@H]1O[C@@H](c2ccc(Cl)c(Cc3ccc(O[C@H]4CCOC4)cc3)c2)[C@H](O)[C@@H](O)[C@@H]1O — AUC(0-t) (human; oral; 2.5 mg; single dose): 0.402 µM·h
